Experimental data taken from ChEMBL document CHEMBL1629485, “Lead identification of conformationally restricted β-lactam type combretastatin analogues: synthesis, antiproliferative activity and tubulin targeting effects” (Eur J Med Chem, 2010).

Experiments:
[1] = test system: MCF7; assay: Cytotoxicity against human MCF7 cells expressing estrogen receptor assessed as LDH release at 10 uM; assay type: functional
In short: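 After compound treatment, LDH was measured with a commercial LDH kit. Result is % cell lysis at 10 μM compound.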

[2] = test system: MDA-MB-231; assay: Cell cycle arrest in estrogen receptor deficient human MDA-MB-231 cells assessed as accumulation at G1 phase at 1 uM after 24 hrs using propidium iodide staining by flow cytometry relative to control; assay type: functional
In short: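 MDA-MB-231 cells in DMEM with 10% FBS and 2 mM L-glutamine, seeded at 18 × 10⁴ cells/mL. Exposed to test agent at the stated final concentration, or to 1% (v/v) ethanol vehicle, for 24, 48 or 72 h. Harvested by scraping and centrifugation, then RNase A treatment and propidium iodide DNA staining for at least 30 min at 37 °C. 10,000 cells per sample read at 488 nm by flow cytometry; mean ± SD of three experiments.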

COc1ccc(C2CC(=O)N2c2cc(OC)c(OC)c(OC)c2)cc1O (configuration not stated)
Activity [1]: 9%
Activity [2]: 19.22%
